Assay: Inhibition of HIV Protease using Abz-Thr-Ile-Nle-Phe(NO2)-Gln-Arg as fluorogenic substrate by fluorimetry
Design: species or system Human immunodeficiency virus
Conditions: not given; call rule not given here
In short: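 Commercial HIV-PR at 10 nm final, in pH 5.5 MES buffer (100 mM MES/NaOH, 400 mM NaCl, 1 mM EDTA, 1 mM DTT), 25 °C thermostated cuvette. Substrate at 30 μM final. Excitation 325 nm, emission 420 nm. Enzyme added after 1.5 min and inhibitor (DMSO stock) after a further 1 min, then read 10 min. IC50 from initial rates over several inhibitor concentrations, at least three independent experiments.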

IC50	Compound
Not Active	CC(C)CN(C[C@@H](O)CNc1ccc2[nH]ccc2c1)S(=O)(=O)c1ccc([N+](=O)[O-])cc1

Same assay, conditions: read-out: IC50

IC50	Compound
346 µM	COc1ccc(S(=O)(=O)N(CC(C)C)C[C@@H](O)COc2ccc3cc[nH]c3c2)cc1OC
24 µM	CC(C)(C)NC(=O)[C@@H]1C[C@@H]2CCCC[C@@H]2CN1C[C@@H](O)COc1cccc2[nH]ccc12
14 µM	CC(C)(C)NC(=O)[C@@H]1C[C@@H]2CCCC[C@@H]2CN1C[C@@H](O)COc1ccc2[nH]ccc2c1
138 µM	CC(C)(C)NC(=O)[C@@H]1C[C@@H]2CCCC[C@@H]2CN1C[C@@H](O)COc1ccc2cc[nH]c2c1
12 µM	CC(C)CN(C[C@@H](O)COc1ccc2[nH]ccc2c1)S(=O)(=O)c1ccc(N)cc1
46 µM	CC(C)CN(C[C@@H](O)COc1ccc2cc[nH]c2c1)S(=O)(=O)c1ccc([N+](=O)[O-])cc1
50 µM	CC(C)(C)NC(=O)[C@@H]1C[C@@H]2CCCC[C@@H]2CN1C[C@@H](O)COC(=O)Nc1cccc2[nH]ccc12
606 µM	CC(C)(C)NC(=O)[C@@H]1C[C@@H]2CCCC[C@@H]2CN1C[C@@H](O)COC(=O)Nc1ccc2[nH]ccc2c1
157 µM	CC(C)(C)NC(=O)[C@@H]1C[C@@H]2CCCC[C@@H]2CN1C[C@@H](O)CNc1cccc2[nH]ccc12
176 µM	CC(C)(C)NC(=O)[C@@H]1C[C@@H]2CCCC[C@@H]2CN1C[C@@H](O)CNc1ccc2[nH]ccc2c1

Further lines, the molecule ahead of its results:

Compound	IC50
COc1ccc(S(=O)(=O)N(CC(C)C)C[C@@H](O)COc2ccc3[nH]ccc3c2)cc1OC	1 µM
CC(C)CN(C[C@@H](O)COc1cccc2[nH]ccc12)S(=O)(=O)c1ccc([N+](=O)[O-])cc1	346 µM
CC(C)CN(C[C@@H](O)COc1ccc2[nH]ccc2c1)S(=O)(=O)c1ccc([N+](=O)[O-])cc1	10 µM
COc1ccc(S(=O)(=O)N(CC(C)C)C[C@@H](O)COc2cccc3[nH]ccc23)cc1OC	336 µM
CC(C)CN(C[C@@H](O)CNc1cccc2[nH]ccc12)S(=O)(=O)c1ccc([N+](=O)[O-])cc1	2630 µM
COc1ccc(S(=O)(=O)N(CC(C)C)C[C@@H](O)CNc2cccc3[nH]ccc23)cc1OC	336 µM
COc1ccc(S(=O)(=O)N(CC(C)C)C[C@@H](O)CNc2ccc3[nH]ccc3c2)cc1OC	4400 µM
CC(C)CN(C[C@@H](O)COC(=O)Nc1cccc2[nH]ccc12)S(=O)(=O)c1ccc([N+](=O)[O-])cc1	72 µM
CC(C)CN(C[C@@H](O)COC(=O)Nc1ccc2[nH]ccc2c1)S(=O)(=O)c1ccc([N+](=O)[O-])cc1	2 µM
COc1ccc(S(=O)(=O)N(CC(C)C)C[C@@H](O)COC(=O)Nc2cccc3[nH]ccc23)cc1OC	615 µM
COc1ccc(S(=O)(=O)N(CC(C)C)C[C@@H](O)COC(=O)Nc2ccc3[nH]ccc3c2)cc1OC	1400 µM
COc1ccc(S(=O)(=O)N(CC(C)C)C[C@@H](O)COC(=O)Nc2ccc3[nH]ccc3c2)cc1	8 µM

Source: ChEMBL document CHEMBL3351348, “Synthesis and biological evaluation of new simple indolic non peptidic HIV Protease inhibitors: the effect of different substitution patterns” (Bioorg Med Chem, 2014)
